# Assay results reported in ChEMBL document CHEMBL1134596, “Synthesis and conformational analysis of fusidic acid side chain derivatives in relation to antibacterial activity” (2001).
# Columns and labels:
# Format in all cases: functional
# Clostridium perfringens = assay: Minimum inhibitory concentration against Clostridium perfringens KT 13
# In short: (§1)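 MIC by agar cup diffusion. Colonies from fresh overnight culture were suspended in saline to 0.5 McFarland (10^8 CFU/mL), and molten Mueller Hinton agar at 48 °C was seeded at 10^6 CFU/mL and poured. Wells each received 200 µL of one of six dilutions spanning 0.25–125 µg/mL. After incubation, inhibition zone diameters were measured by caliper. Strains came from ATCC or in-house clinical isolates.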
# Staphylococcus aureus [1] = assay: Minimum inhibitory concentration against Staphylococcus aureus ATCC 6538P
# In short: (§2)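 Agar cup diffusion assay. Colonies from a fresh overnight culture were suspended in saline to 0.5 McFarland (10^8 CFU/mL). Mueller Hinton agar at 48 °C was seeded at 10^6 CFU/mL and poured, and holes were cut in it. Each hole received sample from a six-step dilution series between 0.25 and 125 µg/mL. After incubation, inhibition zone diameters were measured with an electronic caliper to estimate the MIC.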
# Staphylococcus aureus [2] = assay: Minimum inhibitory concentration against Staphylococcus aureus ATCC 2977; in short: as §1
# Escherichia coli = assay: Minimum inhibitory concentration against Escherichia coli HA 44; in short: as §2
# Bacillus cereus = assay: Minimum inhibitory concentration against Bacillus cereus ATCC 10876; in short: as §2
# Candida albicans = assay: Minimum inhibitory concentration against Candida albicans ATCC 10231
# Enterococcus faecium = assay: Minimum inhibitory concentration against Streptococcus faecium EI 119
# In short: (§3)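 Streptococcal MICs were estimated by agar cup diffusion in Mueller Hinton agar supplemented with 5% sheep blood. The agar was seeded at 48 °C with 10^6 CFU/mL from a saline suspension at 0.5 McFarland. Cut holes were filled from six dilutions spanning 0.25–125 µg/mL. After incubation, growth-inhibition zone diameters were read with an electronic caliper.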
# Micrococcus luteus = assay: Minimum inhibitory concentration against Micrococcus luteus ATCC 9341; in short: as §2
# Aspergillus niger = assay: Minimum inhibitory concentration against Aspergillus niger ATCC 16404
# Staphylococcus aureus [3] = assay: Minimum inhibitory concentration against meticilline and rifampicin resistant Staphylococcus aureus CJ 234; in short: as §1
# Staphylococcus aureus [4] = assay: Minimum inhibitory concentration against Staphylococcus aureus ATCC 29213; in short: as §2
# [5] = test system: Staphylococcus epidermidis; assay: Minimum inhibitory concentration against Staphylococcus epidermidis ATCC 12228; in short: as §2
# Streptococcus salivarius = assay: Minimum inhibitory concentration against Streptococcus salivarius EG 7 (gr.A); in short: as §3
# [6] = Minimum inhibitory concentration against Saccharomyces cerevisiae ZZ 7
# Cutibacterium acnes = assay: Minimum inhibitory concentration against Propionibacterium acnes NCTC 737; in short: as §2
# [7] = Minimum inhibitory concentration against Streptococcus. species EF 6; details: Bacteria; in short: as §3
# Staphylococcus aureus [8] = assay: Minimum inhibitory concentration against meticilline and fus resistant Staphylococcus aureus CJ 234; in short: as §1
# Corynebacterium xerosis = assay: Minimum inhibitory concentration against Corynebacterium xerosis NCTC 9755; in short: as §2
# Streptococcus pyogenes = assay: Minimum inhibitory concentration against Streptococcus pyogenes EC; in short: as §3
# [9] = test system: Streptococcus equi subsp. zooepidemicus; assay: Minimum inhibitory concentration against Streptococcus zooepidermidis ED (gr.C); in short: as §3
# [10] = test system: Streptococcus thermophilus; assay: Minimum inhibitory concentration against Streptococcus thermophilus EG 5; in short: as §3
# Staphylococcus aureus [11] = assay: Minimum inhibitory concentration against meticilline resistant Staphylococcus aureus CJ 232; in short: as §1
Compound,MIC (Clostridium perfringens),MIC (Staphylococcus aureus [1]),MIC (Staphylococcus aureus [2]),MIC (Escherichia coli),MIC (Bacillus cereus),MIC (Candida albicans),MIC (Enterococcus faecium),MIC (Micrococcus luteus),MIC (Staphylococcus aureus [3]),MIC (Staphylococcus aureus [4]),MIC [5],MIC (Streptococcus salivarius),MIC [6],MIC (Cutibacterium acnes),MIC [7],MIC (Staphylococcus aureus [8]),MIC (Corynebacterium xerosis),MIC (Streptococcus pyogenes),MIC [9],MIC [10],further results
CC(=O)O[C@H]1C[C@@]2(C)[C@@H](CC(O)[C@H]3[C@@]4(C)CCC(O)C(C)[C@@H]4CC[C@]32C)/C1=C(\CCC=C(C)C)C(=O)O (some centres not stated),16 µg/mL,0.007 µg/mL,0.006 µg/mL,> 125 µg/mL,4 µg/mL,16 µg/mL,0.01 µg/mL,1 µg/mL,0.006 µg/mL,0.007 µg/mL,0.0007 µg/mL,4 µg/mL,4 µg/mL,0.003 µg/mL,4 µg/mL,> 125 µg/mL,0.01 µg/mL,4 µg/mL,16 µg/mL,4 µg/mL,MIC (Aspergillus niger): 16 µg/mL; MIC (Staphylococcus aureus [11]): 0.015 µg/mL
CC(=O)O[C@H]1C[C@@]2(C)C(CC(O)[C@H]3[C@@]4(C)CCC(O)C(C)C4CC[C@@]32C)[C@@H]1[C@H](CCCC(C)C)C(=O)O (some centres not stated),> 125 µg/mL,4 µg/mL,4 µg/mL,> 125 µg/mL,> 125 µg/mL,> 125 µg/mL,16 µg/mL,> 125 µg/mL,0.9 µg/mL,2 µg/mL,3.8 µg/mL,> 125 µg/mL,> 125 µg/mL,4 µg/mL,> 125 µg/mL,> 125 µg/mL,4 µg/mL,> 125 µg/mL,> 125 µg/mL,> 125 µg/mL,MIC (Aspergillus niger): 16 µg/mL; MIC (Staphylococcus aureus [11]): 4 µg/mL
CC(=O)O[C@H]1C[C@@]2(C)C(CC(O)[C@H]3[C@@]4(C)CCC(O)C(C)C4CC[C@]32C)C1[C@H](CCC=C(C)C)C(=O)O (some centres not stated),16 µg/mL,0.012 µg/mL,0.03 µg/mL,> 125 µg/mL,1 µg/mL,64 µg/mL,0.025 µg/mL,1 µg/mL,0.03 µg/mL,0.01 µg/mL,0.01 µg/mL,4 µg/mL,4 µg/mL,0.03 µg/mL,4 µg/mL,> 125 µg/mL,0.03 µg/mL,16 µg/mL,16 µg/mL,16 µg/mL,MIC (Aspergillus niger): 64 µg/mL; MIC (Staphylococcus aureus [11]): 0.03 µg/mL
CC(=O)O[C@H]1C[C@@]2(C)C(CC(O)[C@H]3[C@@]4(C)CCC(O)C(C)C4CC[C@@]32C)C1[C@@H](CCC=C(C)C)C(=O)O (some centres not stated),> 125 µg/mL,> 125 µg/mL,> 125 µg/mL,> 125 µg/mL,> 125 µg/mL,> 125 µg/mL,> 125 µg/mL,> 125 µg/mL,> 125 µg/mL,> 125 µg/mL,> 125 µg/mL,> 125 µg/mL,> 125 µg/mL,4 µg/mL,> 125 µg/mL,> 125 µg/mL,> 125 µg/mL,> 125 µg/mL,> 125 µg/mL,> 125 µg/mL,MIC (Staphylococcus aureus [11]): > 125 µg/mL
